The source made the active and inactive calls. No cut-off for these calls is given here.
Columns and labels:
[1] = molecular target: T1, ATP-dependent translocase ABCB1 (Homo sapiens, UniProt P08183); experiment: Reversal of P-gp-mediated multidrug resistance in human KBV cells assessed as potentiation of paclitaxel-induced cytotoxicity by measuring decrease in paclitaxel IC50 at 10 uM after 72 hrs by MTT assay relative to paclitaxel alone; format: cell-based
[2] = Cell cycle arrest in human KBV cells assessed as accumulation at sub-G1 phase at 10 uM after 24 hrs by propidium iodide staining based flow cytometry (reference value: 2.21 +/- 1.02%); format: ADME
How it was run: (§1)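 KBV cells (grown in DMEM with 10% fetal calf serum and penicillin/streptomycin, with 10 nM paclitaxel added to maintain resistance) seeded at 3×10^5 per well and cultured 24 h. Test compound added, with or without paclitaxel 0.1 μM, for 24 h. Cells fixed in 70% ethanol overnight at –20 °C, stained 30 min with PI plus RNase A, and analysed by flow cytometry; mean ± SD, n = 3.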

[3] = molecular target: T1, ATP-dependent translocase ABCB1; experiment: Reversal of P-gp-mediated multidrug resistance in human KBV cells assessed as potentiation of paclitaxel-induced cell cycle arrest by measuring accumulation at S phase at 5 uM after 24 hrs by propidium iodide staining based flow cytometry (reference value: 12.54 +/- 4.01%); how it was run: as §1
[4] = molecular target: T1, ATP-dependent translocase ABCB1; experiment: Reversal of P-gp-mediated multidrug resistance in human KBV cells assessed as potentiation of paclitaxel-induced cytotoxicity by measuring cell survival at 5 uM after 72 hrs by MTT assay (reference value: 104 +/- 8%); format: cell-based
[5] = Toxicity in Balb/c nude mouse xenografted with human KBV cells assessed as body weight at 10 mg/kg, po via gavage for 2 weeks (reference value: 19.84 to 20.62 g); format: organism-based; details: in vivo, 336 h
[6] = Cell cycle arrest in human KBV cells assessed as accumulation at G2/M phase at 10 uM after 24 hrs by propidium iodide staining based flow cytometry (reference value: 19.62 +/- 1.54%); format: ADME; how it was run: as §1
[7] = Potentiation of paclitaxel-induced antitumor activity against human KBV cells xenografted in Balb/c nude mouse assessed as tumor growth inhibition at 10 mg/kg, po via gavage for 2 weeks cotreated with 30 mg/kg, ip paclitaxel (reference value: 17.9%); format: functional
[8] = molecular target: T1, ATP-dependent translocase ABCB1; experiment: Reversal of P-gp-mediated multidrug resistance in human KBV cells assessed as potentiation of paclitaxel-induced cell cycle arrest by measuring accumulation at G2/M phase at 5 uM after 24 hrs by propidium iodide staining based flow cytometry (reference value: 16.35 +/- 2.02%); how it was run: as §1
[9] = molecular target: T1, ATP-dependent translocase ABCB1; experiment: Reversal of P-gp-mediated multidrug resistance in human KBV cells assessed as potentiation of paclitaxel-induced cell cycle arrest by measuring accumulation at sub-G1 phase at 5 uM after 24 hrs by propidium iodide staining based flow cytometry (reference value: 2.29 +/- 0.39%); how it was run: as §1
[10] = Toxicity in Balb/c nude mouse xenografted with human KBV cells assessed as body weight at 10 mg/kg, po via gavage for 2 weeks cotreated with 30 mg/kg, ip paclitaxel (reference value: 19.84 to 20.62 g); format: organism-based; details: in vivo, 336 h
[11] = molecular target: T1, ATP-dependent translocase ABCB1; experiment: Inhibition of P-gp-mediated Rh-123 efflux in human KBV cells assessed as Rh-123 accumulation preincubated for 2 hrs followed by Rh-123 addition measured after 30 mins by flow cytometry; format: cell-based; details: 0.5 h
How it was run: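 KBV cells treated with or without compound for 2 h at the indicated concentrations, then loaded with 10 μM Rhodamine123 for 30 min. Cells harvested, washed three times in PBS and analysed by flow cytometry.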

[12] = molecular target: T1, ATP-dependent translocase ABCB1; experiment: Stimulation of P-gp ATPase activity (unknown origin) assessed as increase in ATP consumption preincubated for 5 mins followed by Mg-ATP addition measured after 40 mins by ATP-Glo luminescence assay relative to control
[13] = molecular target: T1, ATP-dependent translocase ABCB1; experiment: Reversal of P-gp-mediated multidrug resistance in human KBV cells assessed as potentiation of paclitaxel-induced cytotoxicity by measuring cell survival at 10 uM after 72 hrs by MTT assay (reference value: 104 +/- 8%); format: cell-based
P-gp (ABCB1) ATPase = P-gp (ABCB1) ATPase (Homo sapiens, UniProt P08183); experiment: Stimulation of P-gp ATPase activity (unknown origin) at 0.5 mM preincubated for 5 mins followed by Mg-ATP addition measured after 40 mins by ATP-Glo luminescence assay relative to control; details: read-out: FC
P-gp (ABCB1) ATPase, sequence (P08183 whole entry): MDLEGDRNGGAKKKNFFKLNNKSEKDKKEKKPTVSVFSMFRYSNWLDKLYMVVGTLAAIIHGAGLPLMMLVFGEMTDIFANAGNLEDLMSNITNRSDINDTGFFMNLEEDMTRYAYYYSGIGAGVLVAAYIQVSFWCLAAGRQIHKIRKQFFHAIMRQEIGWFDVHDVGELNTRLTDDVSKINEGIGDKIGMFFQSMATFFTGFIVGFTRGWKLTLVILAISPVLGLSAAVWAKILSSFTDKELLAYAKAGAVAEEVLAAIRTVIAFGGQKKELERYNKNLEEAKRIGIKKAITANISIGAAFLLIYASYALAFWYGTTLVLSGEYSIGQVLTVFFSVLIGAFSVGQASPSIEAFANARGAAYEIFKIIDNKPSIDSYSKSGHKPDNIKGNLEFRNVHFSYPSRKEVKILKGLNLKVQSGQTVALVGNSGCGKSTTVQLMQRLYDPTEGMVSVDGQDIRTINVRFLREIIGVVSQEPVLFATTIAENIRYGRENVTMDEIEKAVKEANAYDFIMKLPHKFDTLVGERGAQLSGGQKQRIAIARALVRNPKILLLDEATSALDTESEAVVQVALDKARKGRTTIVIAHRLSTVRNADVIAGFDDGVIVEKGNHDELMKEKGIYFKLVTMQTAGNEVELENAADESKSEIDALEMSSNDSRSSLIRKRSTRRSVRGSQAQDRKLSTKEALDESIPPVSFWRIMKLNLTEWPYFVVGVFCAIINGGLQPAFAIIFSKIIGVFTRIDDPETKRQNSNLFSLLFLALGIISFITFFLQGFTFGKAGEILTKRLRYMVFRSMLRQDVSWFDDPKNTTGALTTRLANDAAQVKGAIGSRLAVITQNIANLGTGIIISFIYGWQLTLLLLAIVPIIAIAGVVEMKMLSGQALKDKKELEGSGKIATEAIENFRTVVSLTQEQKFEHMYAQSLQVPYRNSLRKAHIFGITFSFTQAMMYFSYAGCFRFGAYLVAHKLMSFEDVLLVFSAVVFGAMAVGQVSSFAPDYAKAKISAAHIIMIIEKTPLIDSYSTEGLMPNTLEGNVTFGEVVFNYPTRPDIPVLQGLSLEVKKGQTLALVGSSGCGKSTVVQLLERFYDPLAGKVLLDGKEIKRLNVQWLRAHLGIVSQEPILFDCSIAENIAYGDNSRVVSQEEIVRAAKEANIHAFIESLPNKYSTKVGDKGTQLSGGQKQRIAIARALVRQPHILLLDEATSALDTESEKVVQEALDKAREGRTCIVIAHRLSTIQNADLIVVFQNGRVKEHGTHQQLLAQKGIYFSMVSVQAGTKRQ

[14] = molecular target: T1, ATP-dependent translocase ABCB1; experiment: Reversal of P-gp-mediated multidrug resistance in human KBV cells assessed as potentiation of paclitaxel-induced cell cycle arrest by measuring accumulation at G0/G1 phase at 5 uM after 24 hrs by propidium iodide staining based flow cytometry (reference value: 71.11 +/- 2%); how it was run: as §1
[15] = molecular target: T1, ATP-dependent translocase ABCB1; experiment: Reversal of P-gp-mediated multidrug resistance in human KBV cells assessed as potentiation of paclitaxel-induced cytotoxicity by measuring decrease in paclitaxel IC50 at 5 uM after 72 hrs by MTT assay relative to paclitaxel alone; format: cell-based
[16] = Cell cycle arrest in human KBV cells assessed as accumulation at G0/G1 phase at 10 uM after 24 hrs by propidium iodide staining based flow cytometry (reference value: 70.35 +/- 0.79%); format: ADME; how it was run: as §1
[17] = Cytotoxicity against human KBV cells assessed as cell survival at 10 uM after 72 hrs by MTT assay relative to control; format: cell-based; details: read-out: Survival
How it was run: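 KBV (Pgp-overexpressing MDR line) grown in DMEM/10% FCS, kept in 10 nM paclitaxel; seeded, compound (DMSO stock) added next day, 72 h; MTT 2 h, formazan in DMSO, A570 gives survival vs DMSO solvent control; n = 1-3 independent experiments, mean ± SD.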

[18] = Cytotoxicity against human KBV cells xenografted in Balb/c nude mouse assessed as tumor growth inhibition at 10 mg/kg, po via gavage for 2 weeks relative to control; format: organism-based; details: in vivo, 336 h
[19] = Cell cycle arrest in human KBV cells assessed as accumulation at S phase at 10 uM after 24 hrs by propidium iodide staining based flow cytometry (reference value: 10.03 +/- 0.75%); format: ADME; how it was run: as §1
Homo sapiens = species on record: Homo sapiens; experiment: Downregulation of P-gp protein expression in human KBV cells by western blot analysis; format: functional, cell-based

T1 sequence (P08183 whole entry): as above

Row | Structure (SMILES) | Survival [4] [%] | Survival [13] [%] | viability at 72 h, 10 µM [17] [%] | also measured
1 | CC(C)(C)OC(=O)NCCCCCC(=O)N[C@H]1CC[C@]2(C)[C@H]3C[C@@H](O)[C@@H]4[C@@H]([C@]5(C)CC[C@H](C(C)(C)O)O5)CC[C@@]4(C)[C@]3(C)CC[C@H]2C1(C)C | 46 | 34 | 128 | fold change (FC) [1]: 47.85; Activity [2]: 2.35%; Activity [3]: 16.05%; Activity [5]: 21.85 g; Activity [6]: 17.49%; TGI [7]: 53.73%; Activity [8]: 39.43%; Activity [9]: 43.12%; Activity [10]: 15.98 g; inhibition (INH) [11]: Dose-dependent effect; Activity [12]: Dose-dependent effect; fold induction at 40 min, 500 µM (P-gp (ABCB1) ATPase): 6.03; Activity [14]: 44.52%; fold change (FC) [15]: 27.97; Activity [16]: 73.29%; TGI [18]: 10.45%; Activity [19]: 9.22%; Activity (Homo sapiens): inactive
2 | COc1ccc(CCN(C)CCCC(C#N)(c2ccc(OC)c(OC)c2)C(C)C)cc1OC (configuration not stated) | – | 43 | – | Activity [2]: 2.25%; Activity [6]: 21.92%; Activity [16]: 68.09%; Activity [19]: 9.99%
3 | CC(C)(O)[C@@H]1CC[C@@](C)([C@H]2CC[C@]3(C)[C@@H]2[C@H](O)C[C@@H]2[C@@]4(C)CC[C@H](NC(=O)CN)C(C)(C)[C@@H]4CC[C@]23C)O1 | 98 | 115 | 90 | –
4 | CC(C)(C)OC(=O)NCC(=O)N[C@H]1CC[C@]2(C)[C@H]3C[C@@H](O)[C@@H]4[C@@H]([C@]5(C)CC[C@H](C(C)(C)O)O5)CC[C@@]4(C)[C@]3(C)CC[C@H]2C1(C)C | 48 | 42 | 95 | –
5 | CC(C)(C)OC(=O)NCCCC(=O)N[C@H]1CC[C@]2(C)[C@H]3C[C@@H](O)[C@@H]4[C@@H]([C@]5(C)CC[C@H](C(C)(C)O)O5)CC[C@@]4(C)[C@]3(C)CC[C@H]2C1(C)C | 48 | 34 | 67 | –
6 | CC(C)(O)[C@@H]1CC[C@@](C)([C@H]2CC[C@]3(C)[C@@H]2[C@H](O)C[C@@H]2[C@@]4(C)CC[C@H](N)C(C)(C)[C@@H]4CC[C@]23C)O1 | 102 | 88 | 91 | –
7 | CC(C)(O)[C@H]1CC[C@@](C)([C@H]2CC[C@]3(C)[C@@H]2[C@H](O)C[C@@H]2[C@@]4(C)CC[C@H](N)C(C)(C)[C@@H]4CC[C@]23C)O1 | 72 | 43 | 125 | fold change (FC) [1]: 28.11; fold change (FC) [15]: 10
8 | CC(C)(C)OC(=O)NCCCC(=O)N[C@H]1CC[C@]2(C)[C@H]3C[C@@H](O)[C@@H]4[C@@H]([C@]5(C)CC[C@@H](C(C)(C)O)O5)CC[C@@]4(C)[C@]3(C)CC[C@H]2C1(C)C | 90 | 44 | 94 | –
9 | CCCCCC(=O)N[C@H]1CC[C@]2(C)[C@H]3C[C@@H](O)[C@@H]4[C@@H]([C@]5(C)CC[C@H](C(C)(C)O)O5)CC[C@@]4(C)[C@]3(C)CC[C@H]2C1(C)C | 69 | 43 | 101 | –
10 | CC(C)(C)OC(=O)NCC(=O)N[C@H]1CC[C@]2(C)[C@H]3C[C@@H](O)[C@@H]4[C@@H]([C@]5(C)CC[C@@H](C(C)(C)O)O5)CC[C@@]4(C)[C@]3(C)CC[C@H]2C1(C)C | 61 | 42 | 96 | –
11 | CCCCCCCC(=O)N[C@H]1CC[C@]2(C)[C@H]3C[C@@H](O)[C@@H]4[C@@H]([C@]5(C)CC[C@H](C(C)(C)O)O5)CC[C@@]4(C)[C@]3(C)CC[C@H]2C1(C)C | 56 | 39 | 70 | –
12 | CC(C)(C)OC(=O)NCCCCCC(=O)N[C@H]1CC[C@]2(C)[C@H]3C[C@@H](O)[C@@H]4[C@@H]([C@]5(C)CC[C@@H](C(C)(C)O)O5)CC[C@@]4(C)[C@]3(C)CC[C@H]2C1(C)C | 65 | 40 | 79 | –
13 | CC(C)(O)[C@@H]1CC[C@@](C)([C@H]2CC[C@]3(C)[C@@H]2[C@H](O)C[C@@H]2[C@@]4(C)CC[C@H](NC(=O)c5ccccc5O)C(C)(C)[C@@H]4CC[C@]23C)O1 | 61 | 36 | 96 | –
14 | CC(C)(O)[C@H]1CC[C@@](C)([C@H]2CC[C@]3(C)[C@@H]2[C@H](O)C[C@@H]2[C@@]4(C)CC[C@H](NC(=O)c5ccccc5C(=O)O)C(C)(C)[C@@H]4CC[C@]23C)O1 | 96 | 85 | 105 | –
15 | CC(C)(C)OC(=O)NCCCCCCCC(=O)N[C@H]1CC[C@]2(C)[C@H]3C[C@@H](O)[C@@H]4[C@@H]([C@]5(C)CC[C@H](C(C)(C)O)O5)CC[C@@]4(C)[C@]3(C)CC[C@H]2C1(C)C | 54 | 39 | 106 | –
16 | CC(C)(O)[C@@H]1CC[C@@](C)([C@H]2CC[C@]3(C)[C@@H]2[C@H](O)C[C@@H]2[C@@]4(C)CC[C@H](NC(=O)CCCCCCCN)C(C)(C)[C@@H]4CC[C@]23C)O1 | 118 | 76 | 118 | –
17 | CC(C)(O)[C@H]1CC[C@@](C)([C@H]2CC[C@]3(C)[C@@H]2[C@H](O)C[C@@H]2[C@@]4(C)CC[C@H](NC(=O)c5ccc(N)cc5)C(C)(C)[C@@H]4CC[C@]23C)O1 | 77 | 47 | 75 | –
18 | CC(C)(O)[C@H]1CC[C@@](C)([C@H]2CC[C@]3(C)[C@@H]2[C@H](O)C[C@@H]2[C@@]4(C)CC[C@H](NC(=O)c5cccnc5)C(C)(C)[C@@H]4CC[C@]23C)O1 | 55 | 49 | 87 | –
19 | CCCCCC(=O)N[C@H]1CC[C@]2(C)[C@H]3C[C@@H](O)[C@@H]4[C@@H]([C@]5(C)CC[C@@H](C(C)(C)O)O5)CC[C@@]4(C)[C@]3(C)CC[C@H]2C1(C)C | 78 | 44 | 98 | –
20 | CC(C)(O)[C@H]1CC[C@@](C)([C@H]2CC[C@]3(C)[C@@H]2[C@H](O)C[C@@H]2[C@@]4(C)CC[C@H](NC(=O)CCCN)C(C)(C)[C@@H]4CC[C@]23C)O1 | 100 | 85 | 77 | –
